Measurements collected from several papers.
Each line is one published result; the experiments were not run side by side.
Target: Serine/threonine-protein kinase haspin (HASPIN, Homo sapiens, UniProt Q8TF76)
Residues used in one study (Q8TF76 1-798): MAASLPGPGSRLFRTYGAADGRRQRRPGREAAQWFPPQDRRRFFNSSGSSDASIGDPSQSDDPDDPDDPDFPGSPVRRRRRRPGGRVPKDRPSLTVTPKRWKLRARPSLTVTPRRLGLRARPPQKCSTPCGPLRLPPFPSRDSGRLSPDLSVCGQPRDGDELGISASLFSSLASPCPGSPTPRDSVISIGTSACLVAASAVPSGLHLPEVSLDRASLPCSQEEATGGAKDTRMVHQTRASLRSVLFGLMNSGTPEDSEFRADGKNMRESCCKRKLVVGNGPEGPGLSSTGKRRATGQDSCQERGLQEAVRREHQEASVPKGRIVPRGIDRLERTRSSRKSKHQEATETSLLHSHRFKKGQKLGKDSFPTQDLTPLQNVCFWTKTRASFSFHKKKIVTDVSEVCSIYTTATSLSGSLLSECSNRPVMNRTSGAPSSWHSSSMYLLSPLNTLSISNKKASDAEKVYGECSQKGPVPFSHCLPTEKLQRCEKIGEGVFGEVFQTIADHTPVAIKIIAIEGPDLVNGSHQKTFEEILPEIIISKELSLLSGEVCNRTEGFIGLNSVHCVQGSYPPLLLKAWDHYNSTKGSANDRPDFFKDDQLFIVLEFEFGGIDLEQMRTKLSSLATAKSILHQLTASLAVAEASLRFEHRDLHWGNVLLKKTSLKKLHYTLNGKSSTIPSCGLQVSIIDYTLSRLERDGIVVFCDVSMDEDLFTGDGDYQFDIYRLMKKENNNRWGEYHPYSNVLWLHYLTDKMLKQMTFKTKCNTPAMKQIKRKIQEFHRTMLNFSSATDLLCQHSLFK

| SMILES | read-out | mode | technique | concentration | quantity | value |
| --- | --- | --- | --- | --- | --- | --- |
| N#CC1(c2ccccn2)CCN(Cc2cc(C(=O)O)c(=O)n3ccccc23)CC1 | cell-free assay |  | competition with immobilised ligand | 1 µM | remaining binding | 100% |
| Nc1ncc(-c2nc(N3CCOCC3)nc(N3CCOCC3)n2)c(C(F)F)n1 | binding |  | competition with immobilised ligand | 10 µM | remaining binding | 71% |
| C#Cc1n[nH]c2c(-c3cn([C@@H](C)c4ccccc4)c(=O)[nH]c3=O)cc(F)cc12 | enzyme activity | inhibitor |  | 0.1 µM | inhibition | -5.9% |
| CC(C)(C)c1cc(C=C(C#N)C#N)cc(Br)c1O | enzyme activity | inhibitor |  | 0.5 µM | remaining activity | 67.2% |
| Cn1cc(-c2cc(F)cc(N3CCn4c(cc5c4CCCC5)C3=O)c2CO)cc(Nc2ccc(N3CCN(C4COC4)CC3)cn2)c1=O | enzyme activity | inhibitor |  | 0.1 µM | inhibition | 8% |
| O=c1[nH]c2ccccc2n1C1CCN(Cc2ccc(-c3[nH]c4cc5ncnc5cc4nc3-c3ccccc3)cc2)CC1 | cell-free assay |  |  | 0.5 µM | remaining signal | 106% |
| Cn1cncc1[C@](O)(COc1ccc(C#N)cc1-c1ccc(OC(F)(F)F)cc1)c1ccc(C#N)cc1 | cell-free assay |  | competition with immobilised ligand | 1 µM | remaining binding | 100% |
| C#Cc1n[nH]c2c(-c3cn(C(C)c4ccccn4)c(=O)[nH]c3=O)cc(F)cc12 (stereo not shown) | enzyme activity | inhibitor |  | 1 µM | inhibition | 18.9% |
| Cn1cc(-c2cccc(N3CCc4c(sc5c4CC(C)(C)C5)C3=O)c2CO)cc(Nc2ccncn2)c1=O | enzyme activity | inhibitor |  | 1 µM | inhibition | -1% |
| COc1ncccc1-c1cnn2ccc(N3CCN(C(=O)OC(C)C)CC3)nc12 | binding |  | competition with immobilised ligand | 1 µM | remaining binding | 80% |
